Test [1] has as its system HEp-2 RSV Long CPE inhibition, luminescence viability. Description: antiviral activity against respiratory syncytial virus – cell-based, synthesized compounds, set 14, dose response (AID 588485). The essentials:
(§1)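 test system = HEp-2 human cells infected with RSV strain Long | times = 6 days compound and virus exposure at 37 °C | technique = luminescence-based measurement of virus-induced cytopathic effect | read-out basis = percent CPE inhibition versus controls, IC50 by 4-parameter fit fixed 0/100 | control set = uninfected cell-only wells and infected virus control wells | replication = triplicate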

Assay in test [2]: as above
To be noted: HEp-2 RSV Long CPE inhibition, luminescence viability; at 50 µM (top of the series). The essentials: as §1

Several values for one entry are separate records, joined by “and”; a condition that tells them apart may be missing. Equal values may be shown once. Activity calls are given as the source filed them.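 How the source made its calls: active means CPE inhibition of 50% or more; inactive means the rest.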

Usually IC50 stands for the concentration needed to halve the response being measured.

On to `CC(C)c1ccc(Cn2c(=O)n(Cc3ccc(C(=O)NCc4ccco4)cc3)c(=O)c3ccccc32)cc1`, for which, in test [1], the IC50 was 1350 nM. `O=C(O)c1ccc(Cn2c(=O)n(Cc3ccc(C(=O)NCC4COC4)cc3)c(=O)c3ccccc32)cc1`: the CPE inhibition in test [2] was 0.24% (inactive) and 0.09% (inactive).

In the case of `COCCCNC(=O)c1ccc(Cn2c(=O)c3ccccc3n(Cc3ccc([N+](=O)[O-])cc3)c2=O)cc1`, the IC50 in test [1] was 460 nM. For the compound `CN(C)c1ccc(Cn2c(=O)n(Cc3ccc(C(=O)NCC4COC4)cc3)c(=O)c3ccccc32)cc1`, the IC50 in test [1] is 1250 nM.

Values taken from PubChem BioAssay AID588485 (Southern Research Specialized Biocontainment Screening …, 2011).
